Source: PubChem BioAssay
Most compounds without a hit are left out; they make up all but 2.3% or so of the library.
TRPC4 inh: blocks the mouse TRPC4 cation channel. Q9QUQ5. HEK293 TRPC4beta/mu-opioid, DAMGO-evoked Fluo4 calcium flux; active compounds read low. B-score at 10 µM. 300,000 tested, 0.39% active. AID 2247;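 active = B-score over 3 SD under the library average, no early fluorescence shift, positive overall ratio signal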
Target sequence (Q9QUQ5 whole entry, looked up): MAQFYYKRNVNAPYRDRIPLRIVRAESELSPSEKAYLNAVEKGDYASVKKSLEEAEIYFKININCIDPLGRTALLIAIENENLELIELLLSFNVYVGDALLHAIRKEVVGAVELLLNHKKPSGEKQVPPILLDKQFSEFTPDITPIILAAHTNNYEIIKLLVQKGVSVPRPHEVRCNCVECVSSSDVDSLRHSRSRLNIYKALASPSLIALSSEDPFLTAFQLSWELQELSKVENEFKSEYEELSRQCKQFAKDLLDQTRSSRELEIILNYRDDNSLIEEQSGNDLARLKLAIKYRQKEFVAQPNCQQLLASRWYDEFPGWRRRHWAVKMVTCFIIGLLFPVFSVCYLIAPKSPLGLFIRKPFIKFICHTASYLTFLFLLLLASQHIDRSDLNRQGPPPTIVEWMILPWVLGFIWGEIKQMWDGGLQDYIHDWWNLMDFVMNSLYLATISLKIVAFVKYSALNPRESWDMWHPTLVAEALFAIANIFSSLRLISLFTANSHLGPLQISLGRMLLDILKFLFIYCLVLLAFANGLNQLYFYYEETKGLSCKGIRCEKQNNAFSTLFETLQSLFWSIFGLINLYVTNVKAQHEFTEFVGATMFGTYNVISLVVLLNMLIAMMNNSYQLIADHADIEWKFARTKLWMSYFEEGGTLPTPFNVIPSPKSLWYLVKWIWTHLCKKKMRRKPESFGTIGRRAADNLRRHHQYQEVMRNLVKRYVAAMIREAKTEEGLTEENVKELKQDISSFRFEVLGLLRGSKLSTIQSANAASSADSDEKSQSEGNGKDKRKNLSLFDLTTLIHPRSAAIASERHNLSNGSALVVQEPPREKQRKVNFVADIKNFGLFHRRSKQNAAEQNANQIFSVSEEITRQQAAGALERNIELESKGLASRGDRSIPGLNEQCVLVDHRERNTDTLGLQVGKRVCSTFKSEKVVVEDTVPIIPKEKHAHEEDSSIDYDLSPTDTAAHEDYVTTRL
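test system = HEK293 cells with stable TRPC4beta plus mu-opioid receptor expression | detection = Fluo4 Ca2+ flux fluorescence | read-out = integrated fluorescence ratio relative to baseline, converted to per-well B score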
TRPC4 agonist: activators of mouse TRPC4 channel; B-score at 10 µM; Q9QUQ5; 310,000 tested, 0.49% active; HEK293 TRPC4beta/mu-opioid, Fluo4 calcium fluorescence; active compounds read high;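 active = B-score above 5 SD of library B-scores, and initial fluorescence ratio not above library mean plus 5 SD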;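 also: positive B-score marks a calcium rise read as TRPC4 activation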
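System: HEK293 cells stably co-expressing mouse TRPC4beta and mu-opioid receptor; Schedule: Fluo4 dye loading 45 min at room temperature, 110 s recording; Detection: Fluo4 fluorescence, kinetic; Evaluation: B-scored integrated calcium fluorescence ratio; Controls: buffer (low) and maximal DAMGO (high).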
TRPC6 inhibitor: blocks the mouse TRPC6 cation channel; HEK293-TRPC6, membrane potential dye, ACh-evoked depolarization; active compounds read low; 310,000 tested, 1.1% active; B-score at 10 µM; Q61143;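 active = B-score under library mean minus 3 SD, initial fluorescence not abnormally high, positive integrated signal ratio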;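 also: B-score derived from integrated fluorescence ratio over the kinetic read; more negative B-score means stronger inhibition of depolarization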
TRPC6 activator: mouse TRPC6 channel activation; 310,000 tested, 0.13% active; AID 2550; B-score at 10 µM; HEK293-TRPC6 membrane potential dye fluorescence; active compounds read high;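 active = B-score of the integrated fluorescence ratio above library mean plus 3 SD, and starting fluorescence ratio within library mean plus 5 SD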;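 also: higher score means more depolarization so channel activation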
TRPC4 potent: allosteric potentiators of mouse TRPC4 channel. AID 2227. Q9QUQ5. HEK293 TRPC4beta/mu-opioid, DAMGO EC20, Fluo-4 Ca2+ flux; active compounds read high. B-score at 10 µM. 310,000 tested, 0.42% active;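 active = B-score of calcium response area above 5 SD of library B-scores, with initial fluorescence ratio within 5 SD of library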;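 also: B-score of integrated fluorescence ratio over time as area under calcium response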
Numbers without * were called inactive; i = inactive.

SMILES	TRPC4 inh	TRPC4 agonist	TRPC6 inhibitor	TRPC6 activator	TRPC4 potent
CCCCCc1c(O)nc(SCCN(CC)CC)[nH]c1=O	i	46*	i	i	i
O=C(CN1CCCCC1)Nc1ccccc1Oc1ccccc1	-5*	i	i	i	i
CC(=O)Cc1nsc(NC(=O)c2ccc(COc3ccccc3C)o2)n1	i	i	i	i	i
Nc1c2c(nc3ccc(Br)cc13)N(C1CCCCC1)CC2	i	i	-7.38*	17.8*	i
OCC1(CCCc2ccccc2)CCN(Cc2cc(F)ccc2F)CC1	-7*	i	i	i	i
O=C(N/N=C\c1ccc(Br)o1)C1COc2ccccc2O1 (stereo not given)	i	i	i	i	i
Cc1ccc(NC(=O)CN(C)C(=O)Cn2ccsc2=N)cc1	i	i	i	i	i
Cc1cc(NC(=O)CSCC(=O)OC(C)C(=O)c2cc(C)c(C)cc2C)no1 (stereo not given)	-6*	i	i	i	i
FC(F)(F)c1cc(-c2ccccc2)nc(N2CCCCCC2)n1	i	i	i	i	i
Cn1nc(-c2ccc(Cl)cc2)nc2c(=O)n(C)c(=O)nc1-2	i	i	-5.1*	i	i
CN(CC(=O)Nc1sc2c(c1C#N)CCCCC2)Cc1nc2ccccc2c(=O)[nH]1	i	i	i	i	16*
Cc1ccc(/C=C(\C#N)C(=O)NCC2CCCO2)o1 (stereo not given)	i	55*	i	i	i
COc1ccc(/C=N/Nc2nc3ccccc3s2)cc1O	i	i	i	i	16*
Cc1cccc(CC(=O)c2c[nH]c3ccccc23)c1	i	i	i	i	i
CCn1ccnc1CNC(=O)C1CCC(=O)N(Cc2ccccc2F)C1 (stereo not given)	i	i	i	i	i
Cc1csc(NC(=O)CN2C(=O)COc3ccc(Cl)cc32)n1	i	i	i	i	i
O=C(c1ccccc1F)N1CCN(c2ccc([N+](=O)[O-])c3cccnc23)CC1	i	i	i	i	29*
CN(C)CCCOc1cccc(Cl)c1	i	64*	i	i	32*
COc1ccc(C)cc1S(=O)(=O)NC1CCCC1	i	i	i	i	i
Fc1cccc(Nc2c3c(nc4ccccc24)CCC3)c1	-7*	i	i	i	i
c1ccc(Cc2c[nH]c3ccccc23)cc1	-5*	i	i	i	i
CC1CC(=O)c2c(cc3c(-c4c(O)cc(O)c5c(O)c6c(cc45)OC(C)CC6=O)c(O)cc(O)c3c2O)O1 (stereo not given)	i	i	i	42.5*	i
CC(C)CCNC(=O)C(=O)NCc1ccccc1	i	i	i	i	i
COc1cc(CC(=O)Nc2ccc(S(=O)(=O)NC3=NCCCCC3)cc2)cc(OC)c1OC	i	i	i	i	i
O=C(Nc1ccc(Cl)c([N+](=O)[O-])c1)C(NCCCO)c1ccccc1 (stereo not given)	i	i	i	i	i
SMILES	TRPC4 inh	TRPC4 agonist	TRPC6 inhibitor	TRPC6 activator	TRPC4 potent
COc1ccc(C(=O)NNC(=S)NC(=O)c2cccs2)cc1	i	85*	i	i	i
CC(C)[C@H](NC(=O)C1CCN(C(=O)[C@@H]2CCCN2)CC1)C(=O)NCc1ccc(F)cc1	i	i	i	i	i
Cc1cccc2sc(N(CCCN(C)C)C(=O)c3cc4ccccc4oc3=O)nc12	i	i	i	i	i
O=C(NNC(=S)NC(=O)c1ccccc1[N+](=O)[O-])c1ccc(Cl)cc1Cl	i	49*	i	i	i
O=C(Cc1cn(Cc2cccc(Cl)c2)c2ccccc12)N1CCCC1	i	i	i	i	16*
COCC(=O)N1CCC(Oc2ccc(C(=O)N(C)Cc3nccs3)cc2)CC1	i	i	i	i	i
CCN1CCN(c2c(Cl)cccc2NC(=O)c2cccs2)CC1	i	i	i	i	39*
COc1ccccc1CCC(=O)OCC(=O)NC1CC1	i	i	i	i	i
O=C(OCc1nnc(-c2ccccc2)o1)c1ccc(Cl)cc1	i	i	i	i	i
Cc1ccccc1-n1c(SCc2cccc(F)c2)nc2[nH]ncc2c1=O	i	i	i	i	13*
CCCCCCc1c(O)nc(SCCN(C)C)[nH]c1=O	i	65*	i	i	i
CC1(c2ccc(OC(F)F)cc2)NC(=O)N(CC(=O)c2ccc3c(c2)OCO3)C1=O (stereo not given)	i	62*	i	i	i
Cc1ccc(S(=O)(=O)CCC(=O)NCCC2=CCCCC2)cc1	i	i	i	i	i
Cc1cccc(NC(=S)NC2CC3CCCC(C2)N3CC(C)C)c1 (stereo not given)	i	i	i	i	i
CCOC(=O)C1(Cc2ccccc2)CCN(CC2CC=CCC2)CC1 (stereo not given)	-6*	i	i	i	i
O=C(Nc1nnc2n1CCS2)c1ccc(Br)o1	i	i	i	i	68*
COc1cc(OC)cc(C(=O)N[C@H](C(=O)NCc2cccs2)C(C)C)c1	i	i	i	i	i
Cc1cc(OCC(=O)NNC(=S)NC(=O)c2cccs2)ccc1Cl	i	i	i	i	19*
CCOc1cc(C(=O)O/N=C(\N)c2ccccn2)cc(OCC)c1OCC	i	i	i	i	i
NC(=O)C1CCN(CC(=O)Nc2cccnc2Cl)CC1	i	i	i	i	i
CCOc1ccc(C(C(=O)NC2CCCCC2)N(C(=O)c2csnn2)C2CC2)cc1 (stereo not given)	i	i	i	i	i
CCN(CC)CCN1C(=O)c2ccccc2NC1c1ccc(F)cc1 (stereo not given)	i	i	i	i	i
CCCCCC(=O)NNC(=S)NC(=O)c1ccc([N+](=O)[O-])cc1	i	79*	i	i	i
O=C(NC1CCN(Cc2ccccc2)CC1)C1CCCN(S(=O)(=O)c2cccc3nonc23)C1 (stereo not given)	i	i	i	i	10*
CCN(CC)CCN1C(=O)C2C(C(=O)Nc3ccc(C(C)C)cc3)C3C=CC2(O3)C1C(=O)NC1CCCCC1 (stereo not given)	-6*	63*	i	i	i
